According to ChEMBL document CHEMBL3525913, “Metabolism-dependent inhibition of CYP3A4 by lapatinib: evidence for formation of a metabolic intermediate complex with a nitroso/oxime metabolite formed via a nitrone intermediate” (Drug Metab Dispos, 2013):

How the values were obtained:
[1] = test system: Liver microsome; assay: Drug level in human liver microsomes treated with lapatinib at 50 uM by LC/MS/MS analysis; assay type: ADME
Method in brief: (§1)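 Lapatinib 50 μM (added in DMSO) incubated 30 min at 37°C in 100 mM potassium phosphate pH 7.4 with HLM 1 mg/mL or recombinant CYP3A4+b5 / CYP3A5+b5 100 pmol/mL. Reaction started with NADPH 1 mM. Protein re-isolated by ultracentrifugation (100,000 x g, 4°C, 60 min), washed (KCl/EDTA), resuspended in phosphate buffer, ±2 mM ferricyanide 10 min 37°C, quenched with acetonitrile, then high-resolution LC/MS profiling.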

[2] = biological target: T1, Cytochrome P450 3A4 (Homo sapiens, UniProt P08684); assay: Activity of recombinant CYP3A4 (unknown origin) assessed as compound formation treated with lapatinib at 50 uM by LC/MS/MS analysis; assay type: ADME; conditions: recombinant enzyme; method in brief: as §1
[3] = Retention time of the compound by LC/MS/MS analysis relative to lapatinib; assay type: physicochemical
Method in brief: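 Phenyl UPLC column (1.7 μm, 2.1 x 100 mm), 0.1% formic acid in water/acetonitrile, 0.4 mL/min. Gradient: 10% organic for 1 min, to 90% over 13 min, held 0.5 min. Detection by accurate-mass MS. Retention times expressed relative to lapatinib.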

[4] = biological target: T2, Cytochrome P450 3A5 (Homo sapiens, UniProt P20815); assay: Activity of recombinant CYP3A5 (unknown origin) assessed as compound formation treated with lapatinib at 50 uM by LC/MS/MS analysis; assay type: ADME; conditions: recombinant enzyme; method in brief: as §1
[5] = test system: Liver microsome; assay: Drug metabolism in human liver microsomes assessed as N-(3-chloro-4-(3-fluorobenzyloxy)phenyl)-6-(5-((hydroxy(2 (methylsulfonyl)ethyl)amino)methyl)furan-2-yl)quinazolin-4-amine formation at 50 uM for 30 mins by LC/MS/MS analysis; assay type: ADME; conditions: 0.5 h; method in brief: as §1
[6] = test system: Liver microsome; assay: Drug metabolism in human liver microsomes assessed as 5-(4-(3-chloro-4-(3-fluorobenzyloxy)phenylamino)quinazolin-6-yl)furan-2-carbaldehyde oxime formation at 50 uM for 30 mins by LC/MS/MS analysis; assay type: ADME; conditions: 0.5 h; method in brief: as §1
[7] = test system: Liver microsome; assay: Drug metabolism in human liver microsomes assessed as N-((5-(4-(3-chloro-Drug metabolism in human liver microsomes assessed as 5-(4-(3-chloro-4-(3-fluorobenzyloxy)phenylamino)quinazolin-6-yl)furan-2-carbaldehyde formation at 50 uM for 30 mins by LC/MS/MS analysis; assay type: ADME; conditions: 0.5 h; method in brief: as §1
[8] = biological target: T1, Cytochrome P450 3A4; assay: Activity of recombinant CYP3A4 (unknown origin) assessed as 2-chloro-4-(6-(5-((2-(methylsulfonyl)ethylamino)methyl)furan-2-yl)quinazolin-4-ylamino)phenol formation at 50 uM for 30 mins by LC/MS/MS analysis; assay type: ADME; conditions: recombinant enzyme, 0.5 h; method in brief: as §1
[9] = biological target: T1, Cytochrome P450 3A4; assay: Activity of recombinant CYP3A4 (unknown origin) assessed as N-((5-(4-(3-chloro-4-(3-fluorobenzyloxy)phenylamino)quinazolin-6-yl)furan-2-yl)methylene)-2-(methylsulfonyl)ethanamine oxide formation at 50 uM for 30 mins by LC/MS/MS analysis; assay type: ADME; conditions: recombinant enzyme, 0.5 h; method in brief: as §1
[10] = biological target: T1, Cytochrome P450 3A4; assay: Activity of recombinant CYP3A4 (unknown origin) assessed as (5-(4-(3-chloro-4-(3-fluorobenzyloxy)phenylamino)quinazolin-6-yl)furan-2-yl)methanol formation at 50 uM for 30 mins by LC/MS/MS analysis; assay type: ADME; conditions: recombinant enzyme, 0.5 h; method in brief: as §1
[11] = biological target: T1, Cytochrome P450 3A4; assay: Activity of recombinant CYP3A4 (unknown origin) assessed as N-(3-chloro-4-(3-fluorobenzyloxy)phenyl)-6-(5-((hydroxy(2 (methylsulfonyl)ethyl)amino)methyl)furan-2-yl)quinazolin-4-amine formation at 50 uM for 30 mins by LC/MS/MS analysis; assay type: ADME; conditions: recombinant enzyme, 0.5 h; method in brief: as §1
[12] = biological target: T1, Cytochrome P450 3A4; assay: Activity of recombinant CYP3A4 (unknown origin) assessed as 5-(4-(3-chloro-4-(3-fluorobenzyloxy)phenylamino)quinazolin-6-yl)furan-2-carbaldehyde oxime formation at 50 uM for 30 mins by LC/MS/MS analysis; assay type: ADME; conditions: recombinant enzyme, 0.5 h; method in brief: as §1
[13] = biological target: T1, Cytochrome P450 3A4; assay: Activity of recombinant CYP3A4 (unknown origin) assessed as 5-(4-(3-chloro-4-(3-fluorobenzyloxy)phenylamino)quinazolin-6-yl)furan-2-carbaldehyde formation at 50 uM for 30 mins by LC/MS/MS analysis; assay type: ADME; conditions: recombinant enzyme, 0.5 h; method in brief: as §1
[14] = biological target: T2, Cytochrome P450 3A5; assay: Activity of recombinant CYP3A5 (unknown origin) assessed as 2-chloro-4-(6-(5-((2-(methylsulfonyl)ethylamino)methyl)furan-2-yl)quinazolin-4-ylamino)phenol formation at 50 uM for 30 mins by LC/MS/MS analysis; assay type: ADME; conditions: recombinant enzyme, 0.5 h; method in brief: as §1
[15] = biological target: T2, Cytochrome P450 3A5; assay: Activity of recombinant CYP3A5 (unknown origin) assessed as 2-chloro-4-(6-(5-(hydroxy(2-(methylsulfonyl)ethylamino)methyl)furan-2-yl)quinazolin-4-ylamino)phenol formation at 50 uM for 30 mins by LC/MS/MS analysis; assay type: ADME; conditions: recombinant enzyme, 0.5 h; method in brief: as §1
[16] = biological target: T2, Cytochrome P450 3A5; assay: Activity of recombinant CYP3A5 (unknown origin) assessed as 6-(5-(aminomethyl)furan-2-yl)-N-(3-chloro-4-(3-fluorobenzyloxy)phenyl)quinazolin-4-amine formation at 50 uM for 30 mins by LC/MS/MS analysis; assay type: ADME; conditions: recombinant enzyme, 0.5 h; method in brief: as §1
[17] = biological target: T2, Cytochrome P450 3A5; assay: Activity of recombinant CYP3A5 (unknown origin) assessed as N-((5-(4-(3-chloro-4-(3-fluorobenzyloxy)phenylamino)quinazolin-6-yl)furan-2-yl)methylene)-2-(methylsulfonyl)ethanamine oxide formation at 50 uM for 30 mins by LC/MS/MS analysis; assay type: ADME; conditions: recombinant enzyme, 0.5 h; method in brief: as §1
[18] = biological target: T2, Cytochrome P450 3A5; assay: Activity of recombinant CYP3A5 (unknown origin) assessed as (5-(4-(3-chloro-4-(3-fluorobenzyloxy)phenylamino)quinazolin-6-yl)furan-2-yl)methanol formation at 50 uM for 30 mins by LC/MS/MS analysis; assay type: ADME; conditions: recombinant enzyme, 0.5 h; method in brief: as §1
[19] = biological target: T2, Cytochrome P450 3A5; assay: Activity of recombinant CYP3A5 (unknown origin) assessed as N-(3-chloro-4-(3-fluorobenzyloxy)phenyl)-6-(5-((hydroxy(2 (methylsulfonyl)ethyl)amino)methyl)furan-2-yl)quinazolin-4-amine formation at 50 uM for 30 mins by LC/MS/MS analysis; assay type: ADME; conditions: recombinant enzyme, 0.5 h; method in brief: as §1
[20] = biological target: T2, Cytochrome P450 3A5; assay: Activity of recombinant CYP3A5 (unknown origin) assessed as 5-(4-(3-chloro-4-(3-fluorobenzyloxy)phenylamino)quinazolin-6-yl)furan-2-carbaldehyde oxime formation at 50 uM for 30 mins by LC/MS/MS analysis; assay type: ADME; conditions: recombinant enzyme, 0.5 h; method in brief: as §1
[21] = biological target: T2, Cytochrome P450 3A5; assay: Activity of recombinant CYP3A5 (unknown origin) assessed as 5-(4-(3-chloro-4-(3-fluorobenzyloxy)phenylamino)quinazolin-6-yl)furan-2-carbaldehyde formation at 50 uM for 30 mins by LC/MS/MS analysis; assay type: ADME; conditions: recombinant enzyme, 0.5 h; method in brief: as §1
[22] = biological target: T1, Cytochrome P450 3A4; assay: Activity of recombinant CYP3A4 (unknown origin) assessed as 6-(5-(aminomethyl)furan-2-yl)-N-(3-chloro-4-(3-fluorobenzyloxy)phenyl)quinazolin-4-amine formation at 50 uM for 30 mins by LC/MS/MS analysis; assay type: ADME; conditions: recombinant enzyme, 0.5 h; method in brief: as §1
[23] = biological target: T1, Cytochrome P450 3A4; assay: Activity of recombinant CYP3A4 (unknown origin) assessed as 2-chloro-4-(6-(5-(hydroxy(2-(methylsulfonyl)ethylamino)methyl)furan-2-yl)quinazolin-4-ylamino)phenol formation at 50 uM for 30 mins by LC/MS/MS analysis; assay type: ADME; conditions: recombinant enzyme, 0.5 h; method in brief: as §1
[24] = test system: Liver microsome; assay: Drug metabolism in human liver microsomes assessed as 2-chloro-4-(6-(5-((2-(methylsulfonyl)ethylamino)methyl)furan-2-yl)quinazolin-4-ylamino)phenol formation at 50 uM for 30 mins by LC/MS/MS analysis; assay type: ADME; conditions: 0.5 h; method in brief: as §1
[25] = test system: Liver microsome; assay: Drug metabolism in human liver microsomes assessed as 2-chloro-4-(6-(5-(hydroxy(2-(methylsulfonyl)ethylamino)methyl)furan-2-yl)quinazolin-4-ylamino)phenol formation at 50 uM for 30 mins by LC/MS/MS analysis; assay type: ADME; conditions: 0.5 h; method in brief: as §1
[26] = test system: Liver microsome; assay: Drug metabolism in human liver microsomes assessed as 6-(5-(aminomethyl)furan-2-yl)-N-(3-chloro-4-(3-fluorobenzyloxy)phenyl)quinazolin-4-amine formation at 50 uM for 30 mins by LC/MS/MS analysis; assay type: ADME; conditions: 0.5 h; method in brief: as §1
[27] = test system: Liver microsome; assay: Drug metabolism in human liver microsomes assessed as N-((5-(4-(3-chloro-4-(3-fluorobenzyloxy)phenylamino)quinazolin-6-yl)furan-2-yl)methylene)-2-(methylsulfonyl)ethanamine oxide formation at 50 uM for 30 mins by LC/MS/MS analysis; assay type: ADME; conditions: 0.5 h; method in brief: as §1
[28] = test system: Liver microsome; assay: Drug metabolism in human liver microsomes assessed as (5-(4-(3-chloro-4-(3-fluorobenzyloxy)phenylamino)quinazolin-6-yl)furan-2-yl)methanol formation at 50 uM for 30 mins by LC/MS/MS analysis; assay type: ADME; conditions: 0.5 h; method in brief: as §1
[29] = biological target: T3, CYP3A4 (Homo sapiens, UniProt P08684); assay: Inhibition of CYP3A4-mediated midazolam 1-hydroxylation in human liver microsomes at 50 uM; assay type: ADME; conditions: probe midazolam (1-hydroxylation)
Method in brief: (§2)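 30 min preincubation with 50 μM test compound (DMSO) and 1 mM NADPH at 37°C in 100 mM potassium phosphate, pH 7.4. Enzyme source was HLM at 1 mg/mL or recombinant CYP3A4 + b5 at 100 pmol/mL. Residual activity assayed with midazolam (30 μM; 5 min; 37°C) at 0.05 mg/mL. 1'-hydroxymidazolam quantified by LC/MS/MS and normalised to solvent controls.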

[30] = biological target: T3, CYP3A4; assay: Inhibition of recombinant CYP3A4 (unknown origin)-mediated midazolam 1-hydroxylation at 50 uM; assay type: ADME; conditions: recombinant CYP3A4, probe midazolam (1-hydroxylation); method in brief: as §2
[31] = biological target: CYP3A5 (Homo sapiens, UniProt P20815); assay: Inhibition of recombinant CYP3A5 (unknown origin)-mediated midazolam 1-hydroxylation at 50 uM; assay type: ADME; conditions: recombinant CYP3A5, probe midazolam (1-hydroxylation)
Method in brief: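 Recombinant CYP3A5+b5 (100 pmol/mL) preincubated 30 min at 37°C, pH 7.4, with lapatinib 50 μM and 1 mM NADPH. Solvent controls run alongside. Residual activity measured as midazolam (30 μM, 5 min, 37°C) 1'-hydroxylation by LC/MS/MS at 0.05 mg/mL. Measured directly and after ultracentrifugation (100,000 x g, 60 min) with or without 2 mM ferricyanide (10 min). Normalized to solvent control.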

[32] = biological target: T2, Cytochrome P450 3A5; assay: Inhibition of recombinant CYP3A5 (unknown origin)-mediated midazolam 1-hydroxylation at 50 uM in presence of 2 mM ferricyanide; assay type: ADME; conditions: recombinant enzyme
Method in brief: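 Recombinant CYP3A5 + b5 (100 pmol/mL) preincubated 30 min at 37°C with test compound (50 μM) in 100 mM potassium phosphate pH 7.4, started with 1 mM NADPH. Then potassium ferricyanide (2 mM final) for 10 min at 37°C, ultracentrifugation, pellet washed. Residual midazolam (30 μM, 5 min, 37°C) 1'-hydroxylation measured by LC/MS/MS, normalized to solvent controls.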

T1 sequence (P08684 whole entry): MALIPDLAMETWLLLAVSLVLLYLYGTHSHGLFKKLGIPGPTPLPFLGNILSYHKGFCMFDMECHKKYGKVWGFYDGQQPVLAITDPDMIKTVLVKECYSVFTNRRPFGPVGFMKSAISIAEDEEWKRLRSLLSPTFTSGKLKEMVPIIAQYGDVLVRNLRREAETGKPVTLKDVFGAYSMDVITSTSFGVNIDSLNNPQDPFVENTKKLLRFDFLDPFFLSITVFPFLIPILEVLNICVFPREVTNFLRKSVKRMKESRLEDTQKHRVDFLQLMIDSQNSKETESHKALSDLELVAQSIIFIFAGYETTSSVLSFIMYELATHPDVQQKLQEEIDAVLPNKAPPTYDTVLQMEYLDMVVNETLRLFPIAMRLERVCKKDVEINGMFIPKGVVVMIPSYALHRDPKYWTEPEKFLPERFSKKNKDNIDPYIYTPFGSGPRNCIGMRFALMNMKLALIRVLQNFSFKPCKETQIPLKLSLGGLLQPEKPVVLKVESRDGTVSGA
T2 sequence (P20815 whole entry): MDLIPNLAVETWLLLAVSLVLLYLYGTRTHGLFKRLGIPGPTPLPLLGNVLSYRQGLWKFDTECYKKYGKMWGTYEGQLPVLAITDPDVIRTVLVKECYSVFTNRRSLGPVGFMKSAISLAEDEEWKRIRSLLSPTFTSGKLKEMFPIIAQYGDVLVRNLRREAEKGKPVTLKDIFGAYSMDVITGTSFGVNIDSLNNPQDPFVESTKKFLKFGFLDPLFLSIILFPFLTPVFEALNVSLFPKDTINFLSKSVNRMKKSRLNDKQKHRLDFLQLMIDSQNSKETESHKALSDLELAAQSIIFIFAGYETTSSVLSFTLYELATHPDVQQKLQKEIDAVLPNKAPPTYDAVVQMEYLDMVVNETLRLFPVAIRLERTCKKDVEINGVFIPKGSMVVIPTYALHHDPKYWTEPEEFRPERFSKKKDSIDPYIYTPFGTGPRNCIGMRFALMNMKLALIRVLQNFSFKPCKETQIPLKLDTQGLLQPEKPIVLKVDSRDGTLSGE
T3 sequence (P08684 whole entry): as the sequence (P08684 whole entry) above
Sequence of CYP3A5 (P20815 whole entry): as the sequence (P20815 whole entry) above

CS(=O)(=O)CCNCc1ccc(-c2ccc3ncnc(Nc4ccc(O)c(Cl)c4)c3c2)o1
metabolite_detected: Drug metabolism [1] | Drug metabolism [2] | Drug metabolism [4]
0.5: Ratio [3]

O=Cc1ccc(-c2ccc3ncnc(Nc4ccc(OCc5cccc(F)c5)c(Cl)c4)c3c2)o1
1.21: Ratio [3]
metabolite_detected: Drug metabolism [1] | Drug metabolism [2] | Drug metabolism [4]

CS(=O)(=O)CCN(O)Cc1ccc(-c2ccc3ncnc(Nc4ccc(OCc5cccc(F)c5)c(Cl)c4)c3c2)o1
1.14: Ratio [3]
metabolite_detected: Drug metabolism [1] | Drug metabolism [2] | Drug metabolism [4]

CS(=O)(=O)CC/[N+]([O-])=C/c1ccc(-c2ccc3ncnc(Nc4ccc(OCc5cccc(F)c5)c(Cl)c4)c3c2)o1
1.11: Ratio [3]
metabolite_detected: Drug metabolism [1] | Drug metabolism [2] | Drug metabolism [4]

CS(=O)(=O)CCNCc1ccc(-c2ccc3ncnc(Nc4ccc(OCc5cccc(F)c5)c(Cl)c4)c3c2)o1 [LAPATINIB]
45%: inhibition at 50 µM [29] | inhibition at 50 µM [30]
< 15%: inhibition at 50 µM [31]
Active: inhibition (INH) [32]
metabolite_detected: Drug metabolism [5] | Drug metabolism [6] | Drug metabolism [7] | Drug metabolism [8] | Drug metabolism [9] | Drug metabolism [10] | Drug metabolism [11] | Drug metabolism [12] | Drug metabolism [13] | Drug metabolism [14] | Drug metabolism [15] | Drug metabolism [16] | Drug metabolism [17] | Drug metabolism [18] | Drug metabolism [19] | Drug metabolism [20] | Drug metabolism [21] | Drug metabolism [22] | Drug metabolism [23] | Drug metabolism [24] | Drug metabolism [25] | Drug metabolism [26] | Drug metabolism [27] | Drug metabolism [28]
